Experimental data from publication PMC9446082 (Pharmacology Research & Perspectives, 2022).

How the values were obtained:
ERK phosphorylation = ERK phosphorylation in wild-type Sf9 cells; type: cell-based, Spodoptera frugiperda; conditions: wild-type (non-transfected) Sf9 cells, data not shown
GPER [1] = biological target: T1, GPER (Homo sapiens, UniProt Q99527); assay: Guanine nucleotide sensitivity of [3H] 2-ME high-affinity binding; conditions: GppNHp 100 μM, 5 mM Mg++, n = 3
Method in brief: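 Sf9 particulate fraction expressing baculovirus-delivered GPER, incubated with [³H]2-ME (0.5–2 nM) with or without 100 μM GppNHp. Mg⁺⁺ was 5 mM to favour the high-affinity agonist state. Binding was in Tris-HCl pH 7.4 buffer with BSA, 120 min at 15°C. Reactions were stopped with ice-cold buffer, filtered and scintillation counted. Specific binding is total minus binding with 100 nM cold 2-ME added 12 min before radioligand.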

GPER [2] = biological target: T1, GPER; assay: Dissociation rate of [3H] 2-ME binding in GPER-transduced Sf9 cells; conditions: corresponding to Koff
Method in brief: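 Particulate fraction (1000 × g then 20 000 × g spins) from Sf9 cells 48 h after human GPER baculovirus infection. Incubated with 2 nM [³H]2-ME for 120 min at 15°C, then diluted tenfold with ice-cold binding buffer (50 mM Tris-HCl pH 7.4). Bound radioactivity was sampled from 5 to 120 s by vacuum filtration through cellulose nitrate and scintillation counting. Nonspecific binding was taken with 100 nM unlabelled 2-ME. Mean ± SD, n = 4.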

[3] = test system: GPER‐transduced Sf9 cells; assay: EdU incorporation proliferation assay in GPER-transduced Sf9 cells; type: cell-based; conditions: Spodoptera frugiperda, read-out: Cell proliferation IC50
GPER [4] = biological target: T1, GPER; assay: [3H] 2-ME competition binding in GPER-transduced Sf9 cell particulate fractions

T1 sequence (Q99527 whole entry, species assumed): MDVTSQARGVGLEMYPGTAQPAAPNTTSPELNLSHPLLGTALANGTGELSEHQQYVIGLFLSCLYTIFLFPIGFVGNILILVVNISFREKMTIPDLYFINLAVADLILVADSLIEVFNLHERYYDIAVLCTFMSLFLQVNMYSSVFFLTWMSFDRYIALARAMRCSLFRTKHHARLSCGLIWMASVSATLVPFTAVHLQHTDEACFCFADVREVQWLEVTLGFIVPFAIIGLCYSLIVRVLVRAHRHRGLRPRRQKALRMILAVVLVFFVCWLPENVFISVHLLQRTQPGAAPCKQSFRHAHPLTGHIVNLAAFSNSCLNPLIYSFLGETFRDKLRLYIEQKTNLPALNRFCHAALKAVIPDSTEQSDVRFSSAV

Ki (GPER [4])	Compound	Inhibition of ERK phosphorylation in wild-type Sf9 cells (ERK phosphorylation)	IC50 [3]	also measured
–	C[C@]12CC[C@@H]3c4ccc(O)cc4CC[C@H]3[C@@H]1CC[C@@H]2O [E2, Estradiol]	did not inhibit	–	–
–	CC(=O)c1ccc2c(c1)[C@@H]1C=CC[C@@H]1[C@H](c1cc3c(cc1Br)OCO3)N2 (relative stereo) [G1, 1‐[(3aS,4R,9bR‐rel)‐4‐(6‐bromo‐1,3‐benzodioxol‐5‐yl)‐3a,4,5,9b‐tetrahydro‐[^3H]‐cyclopenta[c]quinolin‐8‐yl]‐ethanone]	did not inhibit	–	–
–	Nc1nc2c(ncn2[C@@H]2O[C@H](COP(=O)(O)OP(=O)(O)NP(=O)(O)O)[C@@H](O)[C@H]2O)c(=O)[nH]1 [GppNHp]	–	–	Reduction of high-affinity [3H] 2-ME binding (GPER [1]; [3H] 2-ME 0.5 nM): 46 ± 23%; Reduction of high-affinity [3H] 2-ME binding (GPER [1]; [3H] 2-ME 1 nM): 19 ± 7%; Reduction of high-affinity [3H] 2-ME binding (GPER [1]; [3H] 2-ME 2 nM): 53 ± 24
–	[^3H] 2‐methoxyestradiol	–	–	Dissociation half-life (GPER [2]): 21 s
1500 pM	COc1cc2c(cc1O)CC[C@@H]1[C@@H]2CC[C@]2(C)[C@@H](O)CC[C@@H]12 [2‐ME, 2‐Methoxyestradiol]	did not inhibit	26 pM	–
24000 pM	C[C@]12CCC(=O)C=C1CC[C@@H]1[C@@H]2[C@@H](O)C[C@]2(C=O)[C@@H](C(=O)CO)CC[C@@H]12 [Aldosterone]	did not inhibit	104 pM	–
